Bioassay records: PubChem, Broad Institute
PglD DTNB = inhibitors of Campylobacter jejuni PglD acetyltransferase; inhibition, % at 12.5 µM; hit rate 0.098% among 360,000; AID 602405; purified PglD enzyme, DTNB colorimetric CoA detection; in the data active = inhibition above about 16%, passing the limit was not always enough; inconclusive = no clear call, values can overlap the other calls
PGC1a acetyl inh = modulators of PGC1a acetylation | U2OS PGC1a acetylation, AlphaScreen anti-acetyl-lysine; with virally co-expressed GCN5 acetyltransferase | inhibition, % at 15.6 µM | hit rate 0.17% among 350,000 | AID 651687;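 active = every replicate shows inhibition of at least 40%; inconclusive = mean inhibition at least 40% but some replicate below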;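 note: 0% = neutral control wells and 100% = positive control wells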
FGF22 binding = shifts melting point of recombinant human FGF22. Q9HCT0. recombinant FGF22 thermal shift, SYPRO orange fluorescence; percent of sucrose octasulfate shift, DMSO zero. activity (Tm shift, normalised), % at 9.99 µM. hit rate 1.5% among 340,000;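 active = mean Tm shift, scaled 0 neutral to 100 positive control, at about 1.3% or above, every replicate too, limit read from the data; inconclusive = no clear call, values can overlap the other calls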
Target sequence (Q9HCT0 whole entry, looked up): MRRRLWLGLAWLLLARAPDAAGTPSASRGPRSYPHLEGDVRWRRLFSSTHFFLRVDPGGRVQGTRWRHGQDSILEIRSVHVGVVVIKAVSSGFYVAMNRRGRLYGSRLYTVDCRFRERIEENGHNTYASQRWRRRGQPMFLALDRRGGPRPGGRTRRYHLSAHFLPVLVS
rRNA inh HTS = selective bacterial rRNA inhibition in E. coli. E. coli WT GFP vs humanized-ribosome RFP mutants, fluorescence, 24 h; active compounds read low; DMSO median 0, no signal -100. GFP signal change (wild-type ribosome), % (test concentration not listed). hit rate 1.6% among 350,000. AID 720706;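 active = significant combined selectivity score with lowered wild-type GFP, culture density cut under 30%, mutant RFP and density less affected; inactive = any of these conditions unmet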
Vif inh = HIV Vif inhibition. HEK293T cells, Vif self-association by quenched fluorescence, imaging, 24 h. inhibition, % at 7.49 µM. hit rate 0.35% among 340,000; in the data active = inhibition above about 50%, passing the limit was not always enough; inconclusive = no clear call, values can overlap the other calls; inactive = below about 31%
Cneo AK release = causes C. neoformans cell lysis. lysis activity, % at 15 µM. adenylate kinase release luminescence, 4 h; normalised: neutral wells 0, clomiphene wells 100. hit rate 0.2% among 360,000;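 active = mean lysis activity across replicates of at least 80%, whatever share of replicates individually reach that level; inactive = mean lysis activity below 80%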
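Material: C. neoformans cells; Schedule: 4 h static compound exposure, 37 °C, read 1 h post-reagent; Measured by: adenylate kinase release luminescence; Read-out: signal increase indicating cell lysis; Controls: Clomiphene as positive lysis control.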
AID977621 = wild-type E. coli growth inhibition versus H69 humanized strain – H69 mutant RFP, wild-type GFP, cherry-pick, dose response. shares compounds with rRNA inh HTS. fluorescence, 24 h. activity change, negative = inhibition at 50 µM. 1,900 tested, under 10 active. AID 977621;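 active = Wild-type ribosome reporter drop at least double the humanized mutant ribosome reporter drop, growth loss under a set limit; inconclusive = no clear call, values can overlap the other calls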;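 note: wild-type GFP and H69 mutant RFP strains grown together 50/50 in each well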
AID977628 = E. coli growth inhibition, wild-type GFP versus h24 humanized RFP strain, dose response, h24 mutant RFP vs wild-type GFP, cherry-pick. shares compounds with rRNA inh HTS. 1,900 tested, under 10 active. activity change, negative = inhibition at 50 µM. E. coli WT GFP strain growth, fluorescence, 24 h;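 active = compound lowering the normal-ribosome reporter at least twice as much as the humanized-ribosome reporter, growth loss under a set limit; inconclusive = no clear call, values can overlap the other calls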;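 note: wild-type GFP and h24 humanized RFP strains co-cultured 1 to 1 per well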
The depositor's hits bear a star; ? = inconclusive; . = no result given; ! = not active in a repeat. Compounds with a hit are over-represented: about 2.9% of the library has one in this group of screens.

SMILES	PglD DTNB	PGC1a acetyl inh	FGF22 binding	rRNA inh HTS	Vif inh	Cneo AK release	AID977621	AID977628
O=C(CCNc1cccc(Cl)c1)c1cccs1	.	-3	0	-20*	10	.	-12	-7.1
COc1ccc(/C=N/Nc2nc(N3CCCC3)nc(N3CCCC3)n2)c(OC)c1OC	.	.	.	.	1	.	.	.
COc1ccccc1NC(=O)COC(=O)Cc1c[nH]c2ccccc12	1	2	0	-17*	-6	1	4.4	-4.5
CN(CC(=O)Nc1ccccc1Cl)C(=O)c1cccc(S(=O)(=O)N2CCN(c3ccccc3)CC2)c1	0	4	0	-6	-3	-3	.	.
O=C(C[C@@H]1CC[C@@H](NS(=O)(=O)c2ccc(F)cc2)[C@@H](CO)O1)N1CCC(Cc2ccccc2)CC1	0	1	0	5	.	0	.	.
C/C=C/c1ccc([C@H]2[C@@H](CO)N(C(=O)Cc3cccnc3)[C@H]2CNC(C)=O)cc1	-1	-3	-2	4	.	-9	.	.
COc1ccccc1C(=O)N1C[C@@H]2[C@H](c3ccccc31)[C@H](CO)N2CC1CCCC1	6	-10	1	-16	.	-10	.	.
Nc1[nH]c(C(=O)c2ccccc2)c(-c2ccc3c(c2)OCO3)c1C(=O)NCCc1c[nH]c2ccccc12	.	.	42	-15*	.	.	?	.
COCC(=O)N1C[C@H](C)[C@@H](OC)CN(C)C(=O)c2cc(NC(=O)NC(C)C)ccc2OC[C@H]1C	3	-7	0	0	.	-2	.	.
COC(=O)c1ccc2nc(-c3ccco3)c(Cc3ccc(C)cc3)n2c1	1	-9	0	-29*	.	6	-6.3	?
Cc1ccc(CN2CCN(Cc3cnc(N4CCOCC4)s3)CC2CCO)o1 (stereo not drawn)	.	.	0	.	1	.	.	.
C=CCn1c(SCc2n[nH]c(=S)n2-c2ccccc2)nnc1-c1ccccc1	4	.	0	-22*	6	-2	.	?
COc1ccc2c3c(n(C)c2c1)[C@H](CO)N(CC1CC1)CC31CN(C(=O)c2ccc(F)cc2)C1	.	.	.	-5	.	.	.	.
N#Cc1nc(-c2ccco2)oc1NCc1ccccc1Cl	-2	13	0	-27*	-2	3	-4.4	-12
Cc1cccc(NC(=O)C2C(c3ccccc3)C2(Cl)Cl)c1 (stereo not drawn)	.	.	0	-49	-8	.	.	.
COCC#Cc1ccc2c(c1)O[C@@H](CN(C)S(=O)(=O)c1cccc(F)c1)[C@@H](C)CN([C@H](C)CO)S2(=O)=O	-38	-2	0	-20*!	-1	51	-22	.
COc1ccc(-c2nc3ccc(Cl)cn3c2Cc2cccc(F)c2)cc1OC	3	-2	0	-21*	.	2	?	.
O=C1NC[C@H](CCCCN2C[C@H](Cc3ccccc3)N(CCc3ccc(O)cc3)C(=O)C2=O)N(CCc2ccc(O)cc2)C1=O	.	.	0	17	.	.	.	.
CCCCNC(=O)c1c(N)[nH]c(C(=O)c2ccccc2)c1-c1ccccn1	.	.	0	-27*	.	.	-2	-15
CCOc1ccc2oc(-c3ccccc3)c(C(=O)N(C)C)c2c1	5	-13	0	-26*	.	-1	-0.57	-8.5
CCCN1C[C@@H](C)[C@H](OC)CN(C)C(=O)c2cc(NC(=O)c3ccccc3F)ccc2OC[C@H]1C	1	15	0	-5	.	-5	.	.
CCOC(=O)c1sc(Nc2cccc(Cl)c2)nc1C	3	-9	0	-23*	-6	-1	-9.1	2.7
Cc1noc(C)c1NC(=O)Nc1ccc2c(c1)C(=O)N([C@@H](C)CO)C[C@@H](C)[C@H](CN(C)C(=O)Nc1ccc3c(c1)OCO3)OCCCC[C@H](C)O2	-2	6	0	-2	.	-1	1.3	?
N#C/C(=C\c1ccc2c(c1)OCCO2)C(=O)Nc1nccs1	-1	2	0	-2	7	-1	.	.
O=C(CN(CCO)c1ccccc1)Nc1cccc(S(=O)(=O)N2CCCC2)c1	-13	-4	0	-23*	-10	0	.	?
SMILES	PglD DTNB	PGC1a acetyl inh	FGF22 binding	rRNA inh HTS	Vif inh	Cneo AK release	AID977621	AID977628
CCC(=O)Nc1nc2ccccc2n1Cc1ccccc1Cl	0	-8	0	-21	-7	5	.	.
Cc1cc(C)n(-c2ccc(F)cc2)c(=O)c1C(=O)O	.	4	.	.	3	.	.	.
CN(C)S(=O)(=O)c1ccc(Cl)c(C(=O)OCC(=O)NC(=O)c2cccn2C)c1	.	.	0	-21*	9	.	-11	-14
O=[N+]([O-])c1ccc(Cc2ccc([N+](=O)[O-])cc2)cc1	.	4	0	2	7	.	.	.
O=S1(=O)N[C@H](Cc2ccccc2)COc2cccc(N3CCC[C@H]3CO)c21	.	.	0	-22*	.	.	-9.2	.
CC(=O)Nc1ccc(C2=NNC(=NCC3CCCO3)SC2)cc1 (stereo not drawn)	-1	5	0	-11	-1	.	.	.
COc1cccc(NC(=O)c2ccc(C(=O)c3ccccc3)o2)c1	-2	12	0	-33*	-4	-3	-15	.
CO[C@H]1CN(C)C(=O)c2ccc(NC(=O)c3ccccc3F)cc2OC[C@H](C)N(C(C)=O)C[C@@H]1C	-1	2	0	-2	.	0	.	.
CCCC(=O)Nc1ccc2c(c1)C(=O)N(C)C[C@@H](OC)[C@@H](C)CN(C(=O)c1cccnc1)[C@H](C)CO2	-1	-2	0	1	.	-2	.	.
Cc1noc(C)c1NC(=O)Nc1ccc2c(c1)CC(=O)N([C@H](C)CO)C[C@H](C)[C@H](CN(C)S(=O)(=O)c1ccc(F)cc1)O2	1	3	1	1	.	0	.	.
O=C(C[C@H]1CC[C@H](NC(=O)Nc2cc(F)ccc2F)[C@H](CO)O1)NCc1ccncn1	1	-5	0	1	.	2	.	.
CCC(=O)Nc1ccc2c(c1)OC[C@@H](C)N(C(=O)Cc1ccccn1)C[C@@H](C)[C@H](OC)CN(C)C2=O	-2	-2	-1	1	.	2	.	.
